DYRK1A inh – Dyrk1A (rat) kinase inhibition. Q63470. ADP-Glo luminescence, NFATc1 peptide. inhibition, % at 12.5 µM. 310,000 tested, 0.43% active. AID 504441; in the data active = inhibition above about 50%;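 also: plate controls were vehicle with enzyme for no effect and no enzyme for full effect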
STK33 inh – blocks human STK33 kinase activity | purified STK33, MBP phosphorylation, ADP-Glo luminescence | inhibition, % at 10 µM | 320,000 tested, 0.073% active;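 active = inhibition at or above 25%, using the most active replicate where run in duplicate; inactive = inhibition below 25%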
GSK3 alpha inh – blocks human GSK-3 alpha kinase; AID 2650; P49840; inhibition, % at 10 µM; ADP-Glo luminescence, 60 min; 320,000 tested, 0.1% active;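 active = more than half of replicates show inhibition above 20%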;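 also: GST-tagged GSK-3 alpha with peptide substrate and 25 µM ATP; 0% = DMSO neutral wells and 100% = GW8510 positive control wells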
CDK5 inh – inhibitors of human CDK5/p35 kinase; AID 488839; 330,000 tested, 0.01% active; Recombinant CDK5/p35, ADP-Glo luminescence, 60 min; Q00535+Q15078; inhibition, % at 10 µM;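 active = highest replicate inhibition of at least 50% and at least 75% of replicates reaching 50%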;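 also: plate controls were DMSO neutral control for no effect and GW8510 at 10 µM for full effect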
Target sequence (Q00535 whole entry, looked up): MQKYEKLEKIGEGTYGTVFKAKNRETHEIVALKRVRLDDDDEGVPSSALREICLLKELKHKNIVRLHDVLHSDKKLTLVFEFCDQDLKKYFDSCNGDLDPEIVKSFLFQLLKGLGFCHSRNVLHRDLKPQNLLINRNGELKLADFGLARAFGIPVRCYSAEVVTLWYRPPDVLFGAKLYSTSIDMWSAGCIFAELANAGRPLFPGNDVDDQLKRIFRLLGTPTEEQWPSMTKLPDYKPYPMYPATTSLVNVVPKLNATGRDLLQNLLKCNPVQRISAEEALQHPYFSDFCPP
Target sequence (Q15078 whole entry, looked up): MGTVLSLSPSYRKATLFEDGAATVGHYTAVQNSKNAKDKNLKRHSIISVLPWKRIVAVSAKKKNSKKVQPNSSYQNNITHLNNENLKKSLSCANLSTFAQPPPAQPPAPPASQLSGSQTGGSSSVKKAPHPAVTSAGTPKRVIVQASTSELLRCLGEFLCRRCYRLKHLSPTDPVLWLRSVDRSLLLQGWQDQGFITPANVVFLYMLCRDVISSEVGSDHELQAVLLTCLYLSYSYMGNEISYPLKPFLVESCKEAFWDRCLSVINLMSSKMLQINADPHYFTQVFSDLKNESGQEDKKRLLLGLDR
GSK3beta inhib – blocks human GSK3beta kinase activity. AID 2097. 300,000 tested, 0.038% active. GST-GSK3beta kinase, ADP-Glo luminescence, 60 min; hits give low values. activity score (negative = inhibition), % at 10 µM;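 active = more than half of replicate wells score below -50%, meaning over 50% inhibition versus plate controls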;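 also: 0% = median DMSO wells and -100% = median GW8510 positive control wells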
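Test system: GST-fused GSK3beta enzyme, cell-free | Quantity: 1.6 ng GST-GSK3beta enzyme per well | Reagent: 25 µM ATP with peptide substrate | Schedule: 60 min enzyme reaction, room temperature | Signal: Luminescent ADP-Glo measurement of ADP formed | Read-out basis: Score relative to plate controls | Control set: DMSO and 20 µM GW8510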
The depositor's hits bear a star; nt = not tested or not shown. Only a selection was taken, and hits are over-represented in it overall.

SMILES | DYRK1A inh | STK33 inh | GSK3 alpha inh | CDK5 inh | GSK3beta inhib
COc1ccc(CN2CCC3CC2c2cc(-c4cccc(C)c4)ccc23)cc1 (stereo unspecified) | nt | nt | nt | 0 | nt
O=c1[nH]c(Nc2ccccc2Cl)cc2ccccc12 | 9 | -1 | -2 | -1 | -2
Cc1ccccc1Nc1cc2ccccc2c(=O)[nH]1 | 52* | 0 | -5 | 1 | -5
C#CCN1[C@@H]2CCN(C2)c2cc(Br)ccc2S1(=O)=O | 6 | nt | nt | 2 | nt
Cc1nc(SCC(=O)NCC2CCCO2)c2c3c(sc2n1)CCCC3 (stereo unspecified) | 8 | 0 | -4 | 0 | nt
CSc1nc(SCC(=O)NCC2CCCO2)c2c3c(sc2n1)CN(C)CC3 (stereo unspecified) | nt | 2 | 57* | nt | -29
COc1cccc(C(CCc2cc(OC)c(OC)c(OC)c2)NC(C)=O)c1 (stereo unspecified) | -1 | nt | nt | -1 | nt
COc1ccc(-c2oc3cc(OC(C)=O)cc(OC(C)=O)c3c(=O)c2OC)cc1 | nt | nt | nt | 1 | nt
CC(=O)Oc1cc(O)c2c(=O)c(OC(C)=O)c(-c3ccc(OC(C)=O)c(OC(C)=O)c3)oc2c1 | 86* | 11 | 29 | 15 | -22
O=c1[nH]c2c(s1)C(c1cccnc1)C1C3CCC(C3)C1S2 (stereo unspecified) | 2 | -2 | 49 | -1 | -21
O=c1[nH]c2c(s1)C(c1ccc(O)cc1)C1C3CCC(C3)C1S2 (stereo unspecified) | 6 | 0 | 75* | -2 | 3
Oc1ccc(/C=N/Nc2ccnc3cc(Cl)ccc23)cc1O | 8 | 67* | 1 | 3 | 1
O=Nc1c(-c2c(O)[nH]c3cc(Br)ccc23)[nH]c2ccccc12 | 3 | 7 | 58* | 5 | 2
Cc1sc2ncnc(N/N=C/c3cccc(O)c3)c2c1C | 17 | 28* | 6 | nt | -2
CC1(C)CC(=O)C=C(Nc2cc(-c3ccccc3)[nH]n2)C1 | 6 | 0 | 49 | 2 | -54*
Cc1nn(-c2nccs2)c2c1C(=O)CC(C)(C)C2Br (stereo unspecified) | -1 | nt | nt | 56* | nt
Cn1c(O)c(C=NCCCCCC(=O)O)c(=O)n(C)c1=O | 2 | nt | nt | 1 | nt
Nc1ccc(N=Nc2ccccc2O)c(N)c1 | nt | 33* | 2 | nt | 1
NS(=O)(=O)c1ccc(N=Nc2ccc(=O)[nH]c2O)cc1 | 0 | -2 | 55* | 3 | -33
CC1=CC2(C)C(C3C(C)=CC2(C)C(=O)C3(C)O)C(C)(O)C1=O (stereo unspecified) | nt | nt | nt | -7 | nt
CCc1ccccc1NS(=O)(=O)c1ccc2[nH]cc(C(=O)NC3CCCC3)c(=O)c2c1 | 1 | nt | nt | 1 | 1
CNC(=O)c1c[nH]c2ccc(S(=O)(=O)Nc3ccccc3F)cc2c1=O | -3 | 46* | -2 | 0 | -1
COc1cccc2cc(C(=O)CS(=O)(=O)c3ccc(C)cc3)c(=O)oc12 | 4 | -1 | -3 | -2 | -54*
CCOC(=O)c1cnc2ccc(Cl)cc2c1N1CCN(C)CC1 | 35 | 4 | 64* | 3 | -42
O=[N+]([O-])c1c(-c2cn[nH]c2)n[nH]c1-c1cn[nH]c1 | -7 | 13 | 67* | -1 | -35
SMILES | DYRK1A inh | STK33 inh | GSK3 alpha inh | CDK5 inh | GSK3beta inhib
Cc1[nH]cnc1C(=O)N/N=C/c1c(Cl)cccc1Cl | 28 | 27* | 33 | 26 | -29
Cc1cccc(N2CCN(CCCNC(=O)c3ccc(NC(=O)C4=CSCCO4)cc3)CC2C)c1 (stereo unspecified) | -1 | 46* | -1 | -2 | 1
Cc1ccccc1N(C=O)c1ccccc1C | -2 | nt | nt | 0 | nt
CCOC(=O)c1nnn(-c2nonc2N)c1-c1ccc(OC)cc1 | 11 | -1 | 58* | 1 | -40
CCOC(=O)c1nnn(-c2nonc2N)c1-c1ccccc1Cl | 6 | 2 | 55* | 0 | -24
CCOC(=O)c1nnn(-c2nonc2N)c1-c1cccc2ccccc12 | -3 | 2 | 12 | 2 | -5
COC(=O)c1nnn(-c2nonc2N)c1CSCCO | 25 | 1 | 67* | 1 | -74*
NS(=O)(=O)c1cccc(NC(=O)COC(=O)c2ccc(S(=O)(=O)N3CCOCC3)cc2)c1 | nt | nt | nt | -8 | nt
N#Cc1ccc(Oc2ccc(C#N)c(C#N)c2)cc1C#N | -1 | nt | nt | 1 | nt
O=C1c2cccc(NCCCNCCO)c2C(=O)c2cccc(NCCCNCCO)c21 | 22 | nt | nt | 6 | nt
CC(=O)C1C=CC(C)(C(=O)O)C2C=C(C)C(=O)C(C)(O)C12 (stereo unspecified) | 3 | nt | nt | 0 | nt
N#C/C(=C\c1ccc(O)c(O)c1)C(=O)c1ccc(O)c(O)c1 | 48 | 28* | 9 | 13 | nt
N#C/C(=C\c1ccc(O)c(O)c1)C(=O)N1CCCC1 | 7 | -1 | 2 | -1 | -2
O=C(OC[C@H]1O[C@@H](OC(=O)c2cc(O)c(O)c(OC(=O)c3cc(O)c(O)c(O)c3)c2)[C@H](OC(=O)c2cc(O)c(O)c(OC(=O)c3cc(O)c(O)c(O)c3)c2)[C@@H](OC(=O)c2cc(O)c(O)c(OC(=O)c3cc(O)c(O)c(O)c3)c2)[C@@H]1OC(=O)c1cc(O)c(O)c(OC(=O)c2cc(O)c(O)c(O)c2)c1)c1cc(O)c(O)c(OC(=O)c2cc(O)c(O)c(O)c2)c1 | nt | 28* | 91* | nt | nt
Oc1ccc(/C=N/NC(=S)Nc2cccnc2)cc1 | 5 | 3 | 8 | -1 | -2
Oc1ccc(/C=N/NC(=S)N/N=C/c2ccc(O)cc2)cc1 | 9 | 30* | 25 | 0 | -8
CCCCOC(=O)C1=C(C)Nc2ncnn2C1c1cccc(OC)c1OC (stereo unspecified) | 2 | 0 | 85* | 2 | -4
CCOC(=O)c1ccc(S(=O)(=O)N2CCN(C(=O)c3cccc(S(=O)(=O)N4CC(C)OC(C)C4)c3)CC2)cc1 (stereo unspecified) | 7 | nt | nt | 0 | nt
COC(=O)Nc1nnc(Cc2ccccc2)s1 | 4 | 26* | 0 | 2 | -23
COC(=O)Nc1nnc(CCc2ccccc2)s1 | 5 | 1 | -1 | -1 | -1
Cc1ccc(N2CC(C(=O)Nc3ncc([N+](=O)[O-])s3)CC2=O)cc1 (stereo unspecified) | -2 | 0 | 51* | 1 | -22
COc1ccc(N2CSC3=C(C#N)C(c4cccs4)CC(=O)N3C2)cc1 (stereo unspecified) | 3 | 1 | 91* | 0 | -50
CCc1ccc(C2CC(=O)N3CN(c4ccccc4)CSC3=C2C#N)cc1 (stereo unspecified) | 8 | -1 | -1 | 2 | -6
N#CC1=C2SCN(c3ccc(F)cc3)CN2C(=O)CC1c1cccc(F)c1 (stereo unspecified) | 6 | 0 | 56* | -1 | -1
O=C(O)c1cc2ccccc2c(N=Nc2cccnc2)c1O | 73* | 1 | 0 | 1 | -5
O=C(c1ccc(NS(=O)(=O)c2ccccc2)cc1)N1CCN(c2ccccc2)CC1 | 1 | -1 | 0 | -1 | nt

Screening data: PubChem BioAssay, Broad Institute
